# Results from ChEMBL document CHEMBL2331084, “Synthesis and evaluation of oxime derivatives as modulators for amyloid beta-induced mitochondrial dysfunction” (Eur J Med Chem, 2013).
# Assays:
# [1] = system: HT-22; assay: Inhibition of mPTP in mouse HT22 cells assessed as reduction in amyloid beta-induced mitochondrial membrane damage at 10 uM incubated for 10 mins prior to amyloid beta-challenge measured every 1 hr for 3 hrs by JC-1 based fluorometric analysis; format: cell-based; set-up: scale not given: the % may be the effect or the level left
# Outline: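 HT-22 cells, 30,000 per well, seeded a day earlier, loaded with 7.5 μM JC-1 (final) in phenol red-free Opti-MEM for 1 h 15 min at 37 °C, then PBS-washed. Compound solution at 10 μM for 10 min at 37 °C, then amyloid beta 1–42 solution at 10 μM. Red (ex/em 530/580) and green (485/530) fluorescence read hourly for 3 h. Green/red ratio change normalised to vehicle as 100%.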
# [2] = Cytotoxicity against mouse […] cells assessed as cell viability at 5 uM; format: cell-based; conditions: HT22 cells, read-out: Activity
# [3] = system: HT-22; assay: Inhibition of mPTP in mouse HT22 cells assessed as recovery in amyloid beta-suppressed ATP level at 5 uM incubated for 10 mins prior to amyloid beta-challenge measured for 7 hrs relative to control; format: cell-based; set-up: scale not given: the % may be the effect or the level left
# Outline: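 HT-22 mouse hippocampal cells, grown in DMEM with 10% FBS at 37 °C and 5% CO2, were seeded the day before. Compound (10 µM solution) added 10 min before amyloid beta 1-42 (10 µM solution), then 7 h at 37 °C. Lysates normalised to equal protein by BCA, and ATP measured with a luciferase kit. % recovery is relative to the amyloid-treated vehicle. Viability is from ATP without amyloid beta.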
# [4] = (§1) Metabolic stability in rat plasma at 0.5 ug/ml after 2 hrs by LC/MS analysis; format: ADME, cell-free; conditions: read-out: Stability
# Outline: (§2)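 Drug-free rat plasma spiked from acetonitrile stock to 0.5 μg/mL, held at 37 °C with shaking for 0, 15, 30, 60 and 120 min. Quenched with 2 volumes of acetonitrile containing carbamazepine internal standard, centrifuged, supernatant quantified by LC–MS/MS.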
# [5] = Tmax in Sprague-Dawley rat at 10 mg/kg, po; format: ADME, organism-based; set-up: dose 10 mg/kg, route oral; conditions: in vivo
# Outline: (§3)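 Male Sprague-Dawley rats dosed 10 mg/kg iv (n = 3) or orally (n = 4). Carotid blood sampled at 0, 1 min (iv only), 5 min, 15 min, 0.5, 1, 2, 4, 6 and 8 h. Plasma analysed by LC-MS/MS after acetonitrile precipitation with internal standard (LLOQ 5 ng/mL). Parameters from non-compartmental analysis. Values are mean ± SD.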
# [6] = Bioavailability in Sprague-Dawley rat at 10 mg/kg, po; conditions: in vivo
# [7] = AUClast in Sprague-Dawley rat at 10 mg/kg, iv; format: ADME, organism-based; set-up: time 0 - last, dose 10 mg/kg, route intravenous; conditions: plasma
# Outline: (§4)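 Male Sprague Dawley rats received 10 mg/kg intravenously (n = 3) or orally (n = 4). Blood was drawn via the carotid artery at 0, 1 min (IV only), 5 and 15 min, and 0.5, 1, 2, 4, 6 and 8 h. Plasma was precipitated with acetonitrile containing internal standard and analysed by LC–MS/MS (LLOQ 5 ng/mL). Parameters came from non-compartmental analysis; AUClast used the trapezoidal rule. Values are mean ± SD.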
# [8] = Clearance in Sprague-Dawley rat at 10 mg/kg, po; format: ADME, organism-based; set-up: dose 10 mg/kg, route oral; conditions: in vivo; outline: as §3
# [9] = Apparent volume of distribution at steady state in Sprague-Dawley rat at 10 mg/kg, iv; format: ADME, organism-based; set-up: dose 10 mg/kg, route intravenous; conditions: in vivo, read-out: Vdss(app); outline: as §3
# [10] = Ratio of drug uptake in brain to drug uptake in plasma in Sprague-Dawley rat at 10 mg/kg, po; format: ADME, organism-based; set-up: dose 10 mg/kg, route oral; conditions: read-out: BPR
# Outline: (§5)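 Male Sprague-Dawley rats given 10 mg/kg iv or orally. Brain-to-plasma concentration ratio taken 2 h after dosing. Concentrations measured by LC-MS/MS.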
# [11] = AUC (0 to infinity) in Sprague-Dawley rat at 10 mg/kg, po; format: ADME, organism-based; set-up: time infinity, dose 10 mg/kg, route oral; conditions: plasma
# [12] = Terminal half life in Sprague-Dawley rat at 10 mg/kg, po; format: ADME, organism-based; set-up: dose 10 mg/kg, route oral; conditions: in vivo, read-out: beta t1/2; outline: as §3
# [13] = Terminal half life in Sprague-Dawley rat at 10 mg/kg, iv; format: ADME, organism-based; set-up: dose 10 mg/kg, route intravenous; conditions: in vivo, read-out: beta t1/2; outline: as §3
# [14] = Ratio of drug uptake in brain to drug uptake in plasma in Sprague-Dawley rat at 10 mg/kg, iv; format: ADME, organism-based; set-up: dose 10 mg/kg, route intravenous; conditions: read-out: BPR; outline: as §5
# [15] = Cmax in Sprague-Dawley rat at 10 mg/kg, iv; format: ADME, organism-based; set-up: dose 10 mg/kg, route intravenous; conditions: in vivo; outline: as §3
# [16] = Metabolic stability in human liver microsomes at 1 uM after 30 mins by LC/MS analysis; format: ADME, Microsome; conditions: read-out: Stability
# Outline: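 Pooled human liver microsomes (0.5 mg/mL protein), compound at 1 μM, 1.2 mM NADPH, 100 mM phosphate pH 7.4, 37 °C with shaking for 30 min, in duplicate. Stopped with ice-cold acetonitrile containing internal standard, centrifuged, supernatant analysed by LC–MS/MS for % remaining.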
# [17] = Cmax in Sprague-Dawley rat at 10 mg/kg, po; format: ADME, organism-based; set-up: dose 10 mg/kg, route oral; conditions: in vivo; outline: as §3
# [18] = Cytotoxicity against mouse […] cells assessed as cell viability at 10 uM after 24 hrs by MTT assay; format: cell-based; conditions: read-out: Activity
# [19] = system: HT-22; assay: Neuroprotective activity against in mouse HT22 cells assessed as inhibition of amyloid beta-induced toxicity at 10 uM incubated for 10 mins prior to amyloid beta-challenge measured after 24 hrs by MTT assay; format: functional
# Outline: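 HT-22 mouse hippocampal cells (DMEM, 10% FBS), 5000 per well, seeded a day before. Compound solution at 10 μM added 10 min before amyloid beta 1–42 solution at 10 μM, then 24 h at 37 °C. MTT 2 h, then acidified Triton/isopropanol for 1 h at RT, A570. Vehicle subtracted; % inhibition versus Aβ-treated vehicle; viability from wells without Aβ.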
# [20] = AUC (0 to infinity) in Sprague-Dawley rat at 10 mg/kg, iv; format: ADME, organism-based; set-up: time infinity, dose 10 mg/kg, route intravenous; conditions: plasma
# [21] = Clearance in Sprague-Dawley rat at 10 mg/kg, iv; format: ADME, organism-based; set-up: dose 10 mg/kg, route intravenous; conditions: in vivo; outline: as §3
# [22] = AUClast in Sprague-Dawley rat at 10 mg/kg, po; format: ADME, organism-based; set-up: time 0 - last, dose 10 mg/kg, route oral; conditions: plasma; outline: as §4
# [23] = system: Plasma; assay: as §1; format: ADME, cell-free; conditions: 2 h; outline: as §2
# [24] = AUC (0 to infinity) in Sprague-Dawley rat at 3 mg/kg, ip; format: ADME, organism-based; set-up: dose 3 mg/kg, route intraperitoneal, time infinity; conditions: plasma
# [25] = Tmax in ICR mouse at 10 mg/kg, po; format: ADME, organism-based; set-up: dose 10 mg/kg, route oral; conditions: in vivo
# [26] = Tmax in Sprague-Dawley rat at 3 mg/kg, ip; format: ADME, organism-based; set-up: dose 3 mg/kg, route intraperitoneal; conditions: in vivo
# [27] = Cmax in Sprague-Dawley rat at 3 mg/kg, ip; format: ADME, organism-based; set-up: dose 3 mg/kg, route intraperitoneal; conditions: in vivo
# [28] = AUClast in ICR mouse at 10 mg/kg, po; format: ADME, organism-based; set-up: time 0 - last, dose 10 mg/kg, route oral; conditions: plasma
# [29] = Terminal half life in Sprague-Dawley rat at 3 mg/kg, ip; format: ADME, organism-based; set-up: dose 3 mg/kg, route intraperitoneal; conditions: in vivo, read-out: beta t1/2
# [30] = Ratio of drug uptake in brain to drug uptake in plasma in ICR mouse at 10 mg/kg, po; format: ADME, organism-based; set-up: dose 10 mg/kg, route oral; conditions: read-out: BPR
# [31] = AUClast in Sprague-Dawley rat at 3 mg/kg, ip; format: ADME, organism-based; set-up: dose 3 mg/kg, route intraperitoneal, time 0 - last; conditions: plasma
# [32] = Cmax in ICR mouse at 10 mg/kg, po; format: ADME, organism-based; set-up: dose 10 mg/kg, route oral; conditions: in vivo
smiles,measurement,setting,value
Fc1cccc(COc2ccccc2/C=N/OC2CCN(Cc3ccccc3)C2)c1 (stereo unspecified),Activity,[1],42%
same,viability at 5 µM,[2],74%
same,Activity,[3],-201%
Clc1ccc(COc2ccccc2/C=N/OC2CCN(Cc3ccccc3)C2)cc1Cl (stereo unspecified),"remaining at 2 h, 0.5 ug/ml",[4],111%
same,Tmax,[5],2 h
same,bioavailability,[6],38.1%
same,AUC(0-t),[7],5890 ng·h/mL
same,CL/F,[8],72.1 mL/min/kg
same,Vd,[9],2.87 L/kg
same,Kp,[10],0.29
same,AUC(0-inf),[11],2390 ng·h/mL
same,Activity,[1],41%
same,viability at 5 µM,[2],83%
same,half-life,[12],2.92 h
same,half-life,[13],2.35 h
same,Activity,[3],104%
same,Kp,[14],14.6
same,Cmax,[15],44500 ng/mL
same,"remaining at 0.5 h, 1 µM",[16],47.8%
same,Cmax,[17],570 ng/mL
same,"viability at 24 h, 10 µM",[18],129%
same,inhibition at 10 µM,[19],149%
same,AUC(0-inf),[20],6280 ng·h/mL
same,clearance,[21],28.1 mL/min/kg
same,AUC(0-t),[22],1960 ng·h/mL
C(=N\OC1CN2CCC1CC2)/c1ccccc1Oc1ccccc1 (stereo unspecified),Activity,[1],84%
CC(C)N1CCC(O/N=C/c2ccccc2OCc2cccc(F)c2)C1 (stereo unspecified),Activity,[1],39%
same,viability at 5 µM,[2],94%
same,Activity,[3],-223%
FC(F)(F)c1ccccc1COc1ccccc1/C=N/OC1CN2CCC1CC2 (stereo unspecified),Activity,[1],91%
COc1ccccc1/C=N/OC1CCN(Cc2ccccc2)C1 (stereo unspecified),Activity,[1],81%
CN1CCC(O/N=C/c2ccccc2OCc2cccc(F)c2)C1 (stereo unspecified),Activity,[1],42%
same,viability at 5 µM,[2],87%
same,Activity,[3],20%
Fc1ccc(COc2ccccc2/C=N/OC2CN3CCC2CC3)cc1 (stereo unspecified),Activity,[1],93%
CN1CCCC(O/N=C/c2ccccc2OCc2ccc(Cl)c(Cl)c2)C1 (stereo unspecified),Activity,[1],62%
Clc1ccc(COc2ccccc2/C=N/OC2CN3CCC2CC3)cc1 (stereo unspecified),Activity,[1],85%
C(=N\OC1CN2CCC1CC2)/c1ccccc1OCc1ccccc1 (stereo unspecified),Stability,[23],Stable
same,AUC(0-inf),[24],990 ng·h/mL
same,Tmax,[25],5 min
same,Tmax,[26],0.417 h
same,Cmax,[27],524 ng/mL
same,AUC(0-t),[28],525 ng·h/mL
same,Activity,[1],59%
same,viability at 5 µM,[2],92%
same,Activity,[3],13%
same,half-life,[29],6.1 h
same,Kp,[30],273
same,"remaining at 0.5 h, 1 µM",[16],85%
same,"viability at 24 h, 10 µM",[18],84%
same,AUC(0-t),[31],930 ng·h/mL
same,inhibition at 10 µM,[19],0%
same,Cmax,[32],330 ng/mL
Brc1cccc(/C=N/OC2CN3CCC2CC3)c1 (stereo unspecified),Activity,[1],95%
Clc1cccc(Cl)c1COc1ccccc1/C=N/OC1CN2CCC1CC2 (stereo unspecified),Activity,[1],96%
CN1CCC(O/N=C/c2ccccc2OCc2ccc(Cl)cc2Cl)C1 (stereo unspecified),Activity,[1],18%
same,viability at 5 µM,[2],90%
same,Activity,[3],-9%
CN1CCC(O/N=C/c2cccc(C(F)(F)F)c2)C1 (stereo unspecified),Activity,[1],108%
C(=N\OC1CCN(Cc2ccccc2)C1)/c1ccccc1OCc1ccccc1 (stereo unspecified),Activity,[1],38%
same,viability at 5 µM,[2],99%
same,Activity,[3],-137%
Clc1ccc(COc2ccccc2/C=N/OC2CCN(Cc3ccccc3)C2)c(Cl)c1 (stereo unspecified),Activity,[1],61%
CN1CCCC(O/N=C/c2cccc(C(F)(F)F)c2)C1 (stereo unspecified),Activity,[1],84%
Fc1ccccc1COc1ccccc1/C=N/OC1CN2CCC1CC2 (stereo unspecified),Activity,[1],82%
Clc1ccc(COc2ccccc2/C=N/OC2CN3CCC2CC3)cc1Cl (stereo unspecified),Activity,[1],77%
Clc1ccccc1COc1ccccc1/C=N/OC1CN2CCC1CC2 (stereo unspecified),Activity,[1],88%
COc1cccc(/C=N/OC2CN3CCC2CC3)c1 (stereo unspecified),Activity,[1],86%
Clc1ccc(COc2ccccc2/C=N/OC2CN3CCC2CC3)c(Cl)c1 (stereo unspecified),Activity,[1],69%
CC(C)N1CCC(O/N=C/c2ccccc2OCc2ccc(Cl)c(Cl)c2)C1 (stereo unspecified),Activity,[1],95%
COc1ccccc1/C=N/OC1CCN(C)C1 (stereo unspecified),Activity,[1],147%
